The record followed here is ChEMBL document CHEMBL1123269, “Synthesis and antitumor activity of certain 3-beta-D-ribofuranosyl-1,2,4-triazolo[3,4-f]-1,2,4-triazines related to formycin prepared via ring closure of a 1,2,4-triazine precursor” (1986).

Type in all cases: functional
The test system of experiment [1] is L1210. The experiment can be described thus: Concentration that produced 50% inhibition of L1210 leukemia tumor cell growth was determined. Particulars: Mus musculus, read-out: ID50 (the source's name). A digest of the protocol: (§1)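 L1210 murine lymphocytic leukemia cells, mycoplasma-free, grown in suspension in RPMI-1640 with 10% fetal bovine serum and 20 mM Hepes. Inoculum 5 × 10⁴ cells/mL with compound at 0.1–100 μM final (0.5-log steps), in triplicate. Incubated 48 h at 37 °C, humidified 5% CO₂. Growth was measured by Coulter count as % of untreated control, or of a matched Me₂SO control. ID₅₀ was read from the %-control vs concentration plot.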

In experiment [2] the test system is CCRF-CEM. The experiment in a line: Concentration that produced 50% inhibition of CCRF-CEM leukemia tumor cell growth was determined. As to conditions: Homo sapiens, read-out: ID50 (the source's name). A digest of the protocol: (§2)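 Assay in CCRF-CEM human T-lymphoblastic leukemia cells (mycoplasma-free; suspension in RPMI-1640, 10% fetal bovine serum, 20 mM Hepes). Seeded at 5 × 10⁴ cells/mL with compound at 0.1–100 μM final in 0.5-log steps, triplicate, for 92 h at 37 °C in humidified 5% CO₂. Electronic cell count gave growth as % of control (Me₂SO-matched where relevant). ID₅₀ was taken from the plot.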

Experiment [3] can be described thus: Concentration that produced 50% inhibition of WIL2 leukemia tumor cell growth was determined. As to conditions: Homo sapiens, read-out: ID50 (the source's name). A digest of the protocol: (§3)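 WIL2 human B-lymphoblastic leukemia cells were kept mycoplasma-free in suspension culture in RPMI-1640 with 10% fetal bovine serum and 20 mM Hepes. Triplicate wells held 5 × 10⁴ cells/mL and compound at 0.1–100 μM final (0.5-log dilutions), for 72 h at 37 °C in 5% CO₂. Coulter cell counts gave growth as % of untreated or Me₂SO-matched controls. ID₅₀ came from the concentration plot.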

Experiment [4] concerns CCRF-CEM. The experiment in a line: Concentration that produced 50% inhibition of CCRF-CEM leukemia tumor cell growth was determined at 100 uM. As to conditions: Homo sapiens. A digest of the protocol: as §2
The nature of experiment [5]: Concentration that produced 50% inhibition of WIL2 leukemia tumor cell growth was determined at 100 uM. As to conditions: Homo sapiens. A digest of the protocol:
as §3

For experiment [6], the system named is L1210. The experiment in a line: Concentration that produced 50% inhibition of L1210 leukemia tumor cell growth was determined at 100 uM. As to conditions: Mus musculus. A digest of the protocol: as §1

Molecules are shown by their SMILES.

For the compound `Nc1nc(N)c2nnc([C@@H]3O[C@H](CO)[C@@H](O)[C@H]3O)n2n1`, the values for the IC50 in experiment [1], in experiment [2] and in experiment [3] were 16.3 µM, 44.7 µM and 45.8 µM, respectively.
The term inhibition denotes how much of the control response was suppressed. Low readings indicate a weak effect, high ones a strong effect. In the case of `Nc1nn2c([C@@H]3O[C@H](CO)[C@@H](O)[C@H]3O)nnc2c(=O)[nH]1`, the results for the inhibition at 100 µM in experiment [4], in experiment [5] and in experiment [6] were 30%, 35% and 47%, respectively.
For `Nc1nn2c([C@@H]3O[C@H](CO)[C@@H](O)[C@H]3O)nnc2c(=S)[nH]1`, in experiment [2], the IC50 is 67 µM.
Regarding `Nc1ncnn2c([C@@H]3O[C@H](CO)[C@@H](O)[C@H]3O)nnc12`, the IC50 worked out at 6.3 µM in experiment [1], 5 µM in experiment [2] and 7.3 µM in experiment [3].
In the same order, the values of `O=C1N=CN=C2C([C@@H]3O[C@H](CO)[C@@H](O)[C@H]3O)=NNC12` (stereo partly drawn) are 31.6 µM, 8.4 µM and 7.5 µM.
Take `O=c1[nH]cnn2c([C@@H]3O[C@H](CO)[C@@H](O)[C@H]3O)nnc12`: the IC50 in experiment [1] stood at 7 µM; in experiment [3] it was 15 µM.
As for `Nc1ncnc2c([C@@H]3O[C@H](CO)[C@@H](O)[C@H]3O)[nH]nc12` [FORMYCIN], the IC50 in experiment [1] worked out at 27.6 µM; in experiment [2], 6.1 µM; in experiment [3], 6.2 µM.
